# Laboratory results reported in ChEMBL document CHEMBL4382192, “Discovery of a potent dual ALK and EGFR T790M inhibitor” (Eur J Med Chem, 2017).
# Assays:
# [1] = target: Serine/threonine-protein kinase 32B (Homo sapiens) (UniProt Q9NY57); test: Binding affinity to wild-type human full length YANK2 (M1 to S414 residues) expressed in bacterial expression system assessed as residual binding level at 1 uM by Kinomescan method relative to control
# [2] = target: Tyrosine-protein kinase ABL1 (Homo sapiens) (UniProt P00519); test: Binding affinity to wild-type human non-phosphorylated ABL1 (S229 to K512 residues) expressed in mammalian expression system assessed as residual binding level at 1 uM by Kinomescan method relative to control
# [3] = test system: eIF-2-alpha kinase GCN2 (Homo sapiens), Q9P2K8 [S808G]; test: Binding affinity to wild-type human partial length GCN2 kinase domain 2 (R585 to T1018 residues) S808G mutant expressed in bacterial expression system assessed as residual binding level at 1 uM by Kinomescan method relative to control
# [4] = target: Serine/threonine-protein kinase 38 (Homo sapiens) (UniProt Q15208); test: Binding affinity to wild-type human partial length NDR1 (N33 to E449 residues) expressed in mammalian expression system assessed as residual binding level at 1 uM by Kinomescan method relative to control
# [5] = target: NUAK family SNF1-like kinase 2 (Homo sapiens) (UniProt Q9H093); test: Binding affinity to wild-type human partial length SNARK (P22 to A333 residues) expressed in mammalian expression system assessed as residual binding level at 1 uM by Kinomescan method relative to control
# [6] = target: G protein-coupled receptor kinase 3 (Homo sapiens) (UniProt P35626); test: Binding affinity to wild-type human full length GRK3 (M1 to L688 residues) expressed in mammalian expression system assessed as residual binding level at 1 uM by Kinomescan method relative to control
# Outline: (§1)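 Single-point kinome-wide KINOMEscan binding panel, test compound at 1 μM, run by the provider's standard protocol.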
# [7] = target: Receptor-interacting serine/threonine-protein kinase 2 (Homo sapiens) (UniProt O43353); test: Binding affinity to wild-type human partial length RIPK2 (M1 to K310 residues) expressed in bacterial expression system assessed as residual binding level at 1 uM by Kinomescan method relative to control
# [8] = target: Death-associated protein kinase 3 (Homo sapiens) (UniProt O43293); test: Binding affinity to wild-type human partial length DAPK3 (M1 to A277 residues) expressed in bacterial expression system assessed as residual binding level at 1 uM by Kinomescan method relative to control
# [9] = target: Serine/threonine-protein kinase TAO3 (Homo sapiens) (UniProt Q9H2K8); test: Binding affinity to wild-type human partial length TAOK3 (M1 to T316 residues) expressed in mammalian expression system assessed as residual binding level at 1 uM by Kinomescan method relative to control
# Chain of Serine/threonine-protein kinase TAO3 (Homo sapiens) (Q9H2K8 whole entry, the tested form may be a part): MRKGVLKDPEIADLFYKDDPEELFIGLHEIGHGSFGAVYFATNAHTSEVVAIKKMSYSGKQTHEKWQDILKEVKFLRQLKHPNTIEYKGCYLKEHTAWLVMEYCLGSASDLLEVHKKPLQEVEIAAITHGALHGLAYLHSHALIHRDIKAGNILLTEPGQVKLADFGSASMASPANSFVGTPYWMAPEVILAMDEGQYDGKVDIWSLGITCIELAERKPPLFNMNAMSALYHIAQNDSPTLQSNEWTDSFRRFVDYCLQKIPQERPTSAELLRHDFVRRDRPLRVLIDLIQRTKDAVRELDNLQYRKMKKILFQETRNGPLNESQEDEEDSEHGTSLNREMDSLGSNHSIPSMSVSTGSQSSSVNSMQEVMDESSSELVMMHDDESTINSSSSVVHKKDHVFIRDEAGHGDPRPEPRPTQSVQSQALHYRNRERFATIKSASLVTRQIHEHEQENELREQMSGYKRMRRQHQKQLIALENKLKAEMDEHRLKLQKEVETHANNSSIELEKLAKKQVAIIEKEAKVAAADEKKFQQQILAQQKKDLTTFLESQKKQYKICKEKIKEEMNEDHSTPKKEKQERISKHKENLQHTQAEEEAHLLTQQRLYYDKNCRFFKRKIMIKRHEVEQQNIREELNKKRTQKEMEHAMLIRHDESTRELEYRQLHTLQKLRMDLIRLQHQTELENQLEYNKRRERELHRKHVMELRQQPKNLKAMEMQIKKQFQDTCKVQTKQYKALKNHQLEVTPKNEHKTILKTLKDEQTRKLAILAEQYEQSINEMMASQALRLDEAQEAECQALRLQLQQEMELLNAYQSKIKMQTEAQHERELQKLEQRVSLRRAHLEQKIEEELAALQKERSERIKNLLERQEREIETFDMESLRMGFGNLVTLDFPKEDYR
# [10] = target: Calcium/calmodulin-dependent protein kinase type II subunit delta (Homo sapiens) (UniProt Q13557); test: Binding affinity to wild-type human partial length CAMK2D (M1 to E329 residues) expressed in bacterial expression system assessed as residual binding level at 1 uM by Kinomescan method relative to control
# [11] = target: Mitogen-activated protein kinase kinase kinase 10 (Homo sapiens) (UniProt Q02779); test: Binding affinity to wild-type human partial length MLK2 (V52 to W380 residues) expressed in bacterial expression system assessed as residual binding level at 1 uM by Kinomescan method relative to control
# [12] = target: Dual specificity protein kinase TTK (Homo sapiens) (UniProt P33981); test: Binding affinity to wild-type human partial length TTK (N505 to V798 residues) expressed in bacterial expression system assessed as residual binding level at 1 uM by Kinomescan method relative to control
# [13] = target: Beta-adrenergic receptor kinase 1 (Homo sapiens) (UniProt P25098); test: Binding affinity to wild-type human full length GRK2 (M1 to L689 residues) expressed in mammalian expression system assessed as residual binding level at 1 uM by Kinomescan method relative to control; outline: as §1
# [14] = target: Insulin receptor (Homo sapiens, UniProt P06213); test: Inhibition of recombinant His-tagged human InsR (1011 to 1382 residues) expressed in baculovirus expression system by Z-LYTE assay
# Chain of Insulin receptor (P06213 28-758 limits assumed): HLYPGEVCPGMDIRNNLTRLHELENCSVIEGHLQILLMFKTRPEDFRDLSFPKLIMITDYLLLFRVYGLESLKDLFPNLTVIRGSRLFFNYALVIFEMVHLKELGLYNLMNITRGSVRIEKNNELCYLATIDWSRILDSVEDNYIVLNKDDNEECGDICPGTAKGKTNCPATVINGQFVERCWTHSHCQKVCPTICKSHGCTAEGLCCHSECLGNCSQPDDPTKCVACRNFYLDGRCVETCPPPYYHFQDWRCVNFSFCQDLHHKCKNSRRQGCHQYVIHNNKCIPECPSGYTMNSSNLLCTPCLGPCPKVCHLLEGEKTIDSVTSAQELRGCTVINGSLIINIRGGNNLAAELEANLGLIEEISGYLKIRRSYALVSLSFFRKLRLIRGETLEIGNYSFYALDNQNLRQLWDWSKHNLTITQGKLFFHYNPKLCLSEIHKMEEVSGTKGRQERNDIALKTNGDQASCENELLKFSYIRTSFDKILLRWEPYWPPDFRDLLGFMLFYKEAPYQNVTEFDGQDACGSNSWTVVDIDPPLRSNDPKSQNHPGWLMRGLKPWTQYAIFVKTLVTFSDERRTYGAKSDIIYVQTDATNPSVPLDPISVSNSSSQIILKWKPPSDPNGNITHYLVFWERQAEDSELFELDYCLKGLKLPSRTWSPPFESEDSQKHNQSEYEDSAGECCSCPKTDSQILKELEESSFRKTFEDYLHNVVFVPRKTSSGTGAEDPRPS
# Chain of Insulin receptor (P06213 763-1382 limits assumed): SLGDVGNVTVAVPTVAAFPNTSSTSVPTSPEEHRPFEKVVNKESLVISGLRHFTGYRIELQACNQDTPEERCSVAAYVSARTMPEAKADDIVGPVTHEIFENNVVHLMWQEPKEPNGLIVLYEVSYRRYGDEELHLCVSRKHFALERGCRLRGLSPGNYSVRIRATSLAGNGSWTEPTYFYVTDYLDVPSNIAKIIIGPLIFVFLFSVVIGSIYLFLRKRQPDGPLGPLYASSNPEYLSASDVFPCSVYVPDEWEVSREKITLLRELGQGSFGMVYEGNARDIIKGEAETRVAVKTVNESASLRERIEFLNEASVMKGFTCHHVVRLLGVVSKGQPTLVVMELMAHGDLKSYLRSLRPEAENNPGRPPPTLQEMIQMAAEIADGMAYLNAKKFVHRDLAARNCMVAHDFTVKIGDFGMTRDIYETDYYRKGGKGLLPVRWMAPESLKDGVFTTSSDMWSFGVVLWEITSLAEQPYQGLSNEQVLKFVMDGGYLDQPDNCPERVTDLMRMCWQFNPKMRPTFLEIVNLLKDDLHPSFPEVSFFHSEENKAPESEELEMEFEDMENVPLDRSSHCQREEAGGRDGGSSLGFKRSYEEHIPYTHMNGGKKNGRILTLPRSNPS
# [15] = target: Homeodomain-interacting protein kinase 4 (Homo sapiens) (UniProt Q8NE63); test: Binding affinity to wild-type human partial length HIPK4 (M1 to V384 residues) expressed in bacterial expression system assessed as residual binding level at 1 uM by Kinomescan method relative to control
# [16] = target: Rhodopsin kinase GRK7 (Homo sapiens) (UniProt Q8WTQ7); test: Binding affinity to wild-type human full length GRK7 (M1 to L553 residues) expressed in mammalian expression system assessed as residual binding level at 1 uM by Kinomescan method relative to control; outline: as §1
# [17] = target: Rhodopsin kinase GRK1 (Homo sapiens) (UniProt Q15835); test: Binding affinity to wild-type human full length GRK1 (M1 to S563 residues) expressed in mammalian expression system assessed as residual binding level at 1 uM by Kinomescan method relative to control; outline: as §1
# Chain of Rhodopsin kinase GRK1 (Homo sapiens) (Q15835 whole entry, the tested form may be a part): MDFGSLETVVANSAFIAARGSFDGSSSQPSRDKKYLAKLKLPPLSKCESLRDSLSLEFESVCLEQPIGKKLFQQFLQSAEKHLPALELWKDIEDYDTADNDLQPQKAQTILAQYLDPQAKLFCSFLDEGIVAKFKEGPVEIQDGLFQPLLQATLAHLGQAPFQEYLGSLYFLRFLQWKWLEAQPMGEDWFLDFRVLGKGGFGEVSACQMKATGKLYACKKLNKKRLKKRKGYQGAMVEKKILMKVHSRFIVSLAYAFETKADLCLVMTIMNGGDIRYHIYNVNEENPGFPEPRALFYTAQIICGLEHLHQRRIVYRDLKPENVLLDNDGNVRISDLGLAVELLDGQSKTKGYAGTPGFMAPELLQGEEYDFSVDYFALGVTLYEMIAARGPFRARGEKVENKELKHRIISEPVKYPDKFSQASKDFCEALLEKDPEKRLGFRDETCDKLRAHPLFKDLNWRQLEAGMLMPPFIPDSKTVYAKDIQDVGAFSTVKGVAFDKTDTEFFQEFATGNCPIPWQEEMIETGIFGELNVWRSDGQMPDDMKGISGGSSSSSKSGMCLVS
# [18] = target: Tyrosine-protein kinase JAK1 (Homo sapiens) (UniProt P23458); test: Binding affinity to wild-type human partial length JAK1 JH1 catalytic domain (V856 to K1154 residues) expressed in bacterial expression system assessed as residual binding level at 1 uM by Kinomescan method relative to control
# [19] = test system: Phosphatidylinositol 4,5-bisphosphate 3-kinase catalytic subunit alpha isoform (Homo sapiens), P42336 [E545A]; test: Binding affinity to human partial length PIK3CA E545A mutant (R108 to N1068 residues) expressed in mammalian expression system assessed as residual binding level at 1 uM by Kinomescan method relative to control
# [20] = target: Cyclin-dependent kinase 16 (Homo sapiens) (UniProt Q00536); test: Binding affinity to wild-type human partial length PCTK1 (G160 to A474 residues) expressed in mammalian expression system assessed as residual binding level at 1 uM by Kinomescan method relative to control
# Chain of Cyclin-dependent kinase 16 (Homo sapiens) (Q00536 whole entry, the tested form may be a part): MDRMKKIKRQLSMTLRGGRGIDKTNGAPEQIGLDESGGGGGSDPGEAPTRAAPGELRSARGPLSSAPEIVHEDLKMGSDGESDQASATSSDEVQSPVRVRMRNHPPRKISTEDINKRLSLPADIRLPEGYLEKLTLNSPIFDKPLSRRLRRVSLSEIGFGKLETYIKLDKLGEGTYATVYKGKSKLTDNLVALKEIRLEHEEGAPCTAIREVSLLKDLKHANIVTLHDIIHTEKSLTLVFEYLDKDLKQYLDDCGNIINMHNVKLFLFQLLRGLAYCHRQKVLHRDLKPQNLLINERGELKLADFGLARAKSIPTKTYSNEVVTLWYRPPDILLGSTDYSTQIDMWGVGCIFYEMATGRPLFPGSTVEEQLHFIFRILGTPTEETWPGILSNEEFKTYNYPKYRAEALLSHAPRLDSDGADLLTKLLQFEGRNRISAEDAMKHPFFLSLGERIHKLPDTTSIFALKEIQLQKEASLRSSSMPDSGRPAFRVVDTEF
# [21] = target: Serine/threonine-protein kinase SIK2 (Homo sapiens) (UniProt Q9H0K1); test: Binding affinity to wild-type human full length SIK2 (M1 to N926 residues) expressed in bacterial expression system assessed as residual binding level at 1 uM by Kinomescan method relative to control; outline: as §1
# Chain of Serine/threonine-protein kinase SIK2 (Homo sapiens) (Q9H0K1 whole entry, looked up, the tested form may be a part): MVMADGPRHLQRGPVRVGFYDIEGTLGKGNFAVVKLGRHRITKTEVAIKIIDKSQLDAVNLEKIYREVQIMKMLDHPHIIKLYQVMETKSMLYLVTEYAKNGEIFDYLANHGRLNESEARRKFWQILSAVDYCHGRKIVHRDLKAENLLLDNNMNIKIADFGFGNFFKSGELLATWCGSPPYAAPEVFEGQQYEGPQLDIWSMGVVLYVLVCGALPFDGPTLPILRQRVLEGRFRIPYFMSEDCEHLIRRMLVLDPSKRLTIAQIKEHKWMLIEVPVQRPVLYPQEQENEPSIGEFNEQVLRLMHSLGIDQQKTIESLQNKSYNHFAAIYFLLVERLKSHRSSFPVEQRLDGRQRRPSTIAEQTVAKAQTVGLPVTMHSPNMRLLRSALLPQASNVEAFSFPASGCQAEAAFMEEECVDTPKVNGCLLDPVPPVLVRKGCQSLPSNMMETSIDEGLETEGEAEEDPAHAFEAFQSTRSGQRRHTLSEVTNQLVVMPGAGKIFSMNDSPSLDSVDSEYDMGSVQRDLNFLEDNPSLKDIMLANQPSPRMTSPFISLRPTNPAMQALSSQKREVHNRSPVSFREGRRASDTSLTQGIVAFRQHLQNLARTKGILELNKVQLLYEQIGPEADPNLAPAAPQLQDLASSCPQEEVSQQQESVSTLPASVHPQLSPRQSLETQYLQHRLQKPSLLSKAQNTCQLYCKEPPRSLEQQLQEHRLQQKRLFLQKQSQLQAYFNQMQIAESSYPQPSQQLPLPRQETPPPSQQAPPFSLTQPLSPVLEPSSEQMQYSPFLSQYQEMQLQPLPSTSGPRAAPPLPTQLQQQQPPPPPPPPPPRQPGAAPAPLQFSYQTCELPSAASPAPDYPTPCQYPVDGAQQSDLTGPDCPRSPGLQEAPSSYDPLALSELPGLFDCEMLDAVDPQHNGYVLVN
# [22] = target: Serine/threonine-protein kinase PAK 3 (Homo sapiens) (UniProt O75914); test: Binding affinity to wild-type human full length PAK3 (M1 to R544 residues) expressed in bacterial expression system assessed as residual binding level at 1 uM by Kinomescan method relative to control; outline: as §1
# [23] = target: Macrophage colony-stimulating factor 1 receptor (Homo sapiens) (UniProt P07333); test: Binding affinity to wild-type human partial length CSF1R (I564 to S939 residues) expressed in bacterial expression system assessed as residual binding level at 1 uM by Kinomescan method relative to control
# [24] = test system: Epidermal growth factor receptor (Homo sapiens), P00533 [G719C]; test: Binding affinity to human partial length EGFR G719C mutant (R669 to V1011 residues) expressed in bacterial expression system assessed as residual binding level at 1 uM by Kinomescan method relative to control
# Outline: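 Kinome-wide selectivity panel run by the KINOMEscan method, with the test compound at a single concentration of 1 μM. Wild-type and mutant kinases were profiled in the same screen.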
# Chain of Serine/threonine-protein kinase 32B (Homo sapiens) (Q9NY57 whole entry, the tested form may be a part): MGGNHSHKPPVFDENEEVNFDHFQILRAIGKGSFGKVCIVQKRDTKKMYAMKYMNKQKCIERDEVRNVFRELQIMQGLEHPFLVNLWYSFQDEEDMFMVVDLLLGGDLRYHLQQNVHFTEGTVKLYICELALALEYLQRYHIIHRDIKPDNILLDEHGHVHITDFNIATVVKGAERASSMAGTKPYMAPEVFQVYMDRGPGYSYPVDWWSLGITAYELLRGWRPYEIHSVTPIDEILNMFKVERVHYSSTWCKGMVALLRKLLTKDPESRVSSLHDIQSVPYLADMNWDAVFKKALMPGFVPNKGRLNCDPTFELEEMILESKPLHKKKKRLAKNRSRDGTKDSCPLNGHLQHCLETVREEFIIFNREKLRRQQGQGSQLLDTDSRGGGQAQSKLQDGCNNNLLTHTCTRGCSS
smiles,measurement,setting,value
C=CC(=O)Nc1cc(Nc2ncc(Cl)c(Nc3ccccc3S(=O)(=O)C(C)C)n2)c(OC)cc1N(C)CCN(C)C,Activity,[1],2.4%
same,Activity,[2],8.4%
same,Activity,[3],91%
same,Activity,[4],56%
same,Activity,[5],1.2%
same,Activity,[6],100%
same,Activity,[7],81%
same,Activity,[8],39%
same,Activity,[9],0.15%
same,Activity,[10],41%
same,Activity,[11],80%
same,Activity,[12],29%
same,Activity,[13],100%
same,IC50,[14],8 nM
same,Activity,[15],9.4%
same,Activity,[16],4.3%
same,Activity,[17],28%
same,Activity,[18],78%
same,Activity,[19],83%
same,Activity,[20],91%
same,Activity,[21],38%
same,Activity,[22],23%
same,Activity,[23],26%
same,Activity,[24],0.95%
